Assay results as given in ChEMBL document CHEMBL4011629, “New Disubstituted Quindoline Derivatives Inhibiting Burkitt's Lymphoma Cell Proliferation by Impeding c-MYC Transcription” (J Med Chem, 2017).
Active and inactive are the calls of the source. The rule behind the calls is not given here.

How the values were obtained:
[1] = Stabilization of 5'-FAM/3'-TAMRA labeled c-Myc Pu22 G-quadruplex DNA (unknown origin) assessed as change in melting temperature at 2 uM by FRET assay
Procedure, shortened: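 FRET melting of FAM/TAMRA-labelled FPu22T (0.2 μM) in 10 mM Tris-HCl pH 7.4 with 2 mM KCl, ligand 2 μM, in a real-time PCR machine. Excitation 470 nm, emission 530 nm, read every 1 °C from 37 to 99 °C after 30 s hold at each step; ΔTm versus probe alone.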

[2] = Stabilization of c-Myc Pu27 G-quadruplex DNA (unknown origin) assessed as induction of parallel G-quadruplex formation in presence of K+ ions by CD spectroscopic analysis
Procedure, shortened: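 CD spectra: Pu27 at 5 μM in 10 mM Tris-HCl pH 7.4 without or with 100 mM KCl, annealed 95 °C 5 min, slow-cooled, kept at 4 °C overnight, with ligand. Scanned 230–400 in a 4 mm quartz cuvette, 1 nm bandwidth and step, 0.5 s/point; buffer baseline subtracted.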

[3] = Binding affinity to 5'-FAM labeled c-Myc Pu27 G-quadruplex DNA (unknown origin) in presence of K+ ions by MST analysis
Procedure, shortened: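 The DNA was annealed at 95 °C for 5 min, slowly cooled and held at 4 °C overnight. Ligand was run as a 12-point series, 0–20 μM for Pu27 and up to 200 μM for duplex. MST was measured, and KD was fitted to a Hill model from three replicates.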

[4] = Selectivity ratio of Kd for 5'-FAM labeled duplex DNA (unknown origin) to Kd for 5'-FAM labeled c-Myc Pu27 G-quadruplex DNA (unknown origin)
Procedure, shortened: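 MST binding: FAM-Pu27 or FAM-duplex oligo at 10 μM in 10 mM Tris-HCl pH 7.4 with 150 mM KCl, annealed 95 °C 5 min, slow-cooled, held 4 °C overnight. Ligand titrated as a 12-point series, 0–20 μM for G4 or up to 200 μM for duplex. KD fitted with Hill model; three replicates.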

Raji [5] = assay: Effect on NM23-H2 transcription level in human Raji cells up to 4 uM after 12 hrs by RT-PCR method; type: functional, cell-based
Homo sapiens [6] = species: Homo sapiens; assay: Stabilization of c-Myc G-quadruplex DNA in human CCRF-CEM cells assessed as downregulation of c-Myc mRNA level at 2 uM after 12 hrs by RT-PCR method relative to control; type: cell-based
Procedure, shortened: (§1)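 RAJI, CCRF-CEM and U266B1 grown in RPMI 1640 with 10% fetal calf serum at 37 °C, plated at 1 × 10^6 cells/well overnight, then treated 12 h with 4, 2, 1 or 0.5 μM (DMSO control). RNA (2 μg) reverse-transcribed with oligo dT18/M-MLV; c-MYC, NM23-H2 and β-actin amplified by real-time PCR, checked on 1.5% agarose.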

Homo sapiens [7] = species: Homo sapiens; assay: Stabilization of c-Myc G-quadruplex DNA in human U266B1 cells assessed as downregulation of c-Myc mRNA level up to 4 uM after 12 hrs by RT-PCR method; type: cell-based; procedure, shortened: as §1
Homo sapiens [8] = species: Homo sapiens; assay: Stabilization of c-Myc G-quadruplex DNA in human Raji cells assessed as downregulation of c-Myc protein level at 1 uM by Western blot method; type: cell-based; conditions: TDE = time-dependent effect
Procedure, shortened: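 Western blot of RAJI cells treated either with 1 μM for 6, 12, 24 and 48 h or with graded concentrations for 6 h. Lysed in 1% NP-40, 50 μg protein/lane on 3–12% SDS-PAGE, nitrocellulose, probed for c-MYC, NM23-H2, GAPDH loading control, HRP secondary with ECL; untreated control, three replicates.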

[9] = Drug uptake in human Raji cells at 1 uM after 12 to 48 hrs; type: ADME, cell-based
Homo sapiens [10] = species: Homo sapiens; assay: Inhibition of NM23-H2 binding to c-Myc G-quadruplex DNA in human Raji cells up to 4 uM after 6 hrs by ChIP-PCR method; type: cell-based
Raji [11] = assay: Cell cycle arrest in human Raji cells assessed as accumulation at G0/G1 phase after 12 hrs by propidium iodide staining based flow cytometry (reference value: 38.5%); type: functional
Raji [12] = assay: Cell cycle arrest in human Raji cells assessed as accumulation at S phase after 24 hrs by propidium iodide staining based flow cytometry (reference value: 32.2%); type: functional
Raji [13] = assay: Cell cycle arrest in human Raji cells assessed as accumulation at G2/M phase after 48 hrs by propidium iodide staining based flow cytometry (reference value: 24.4%); type: functional
Raji [14] = assay: Induction of apoptosis in human Raji cells assessed as early apoptotic cells at 0.5 uM after 12 hrs by Annexin V-FITC/propidium iodide staining based flow cytometry (reference value: 2.3%); type: functional
Procedure, shortened: (§2)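 RAJI cells exposed to compound or control medium for 12 or 48 h were washed in PBS and resuspended in binding buffer. They were stained with FITC annexin V and PI for 15 min in the dark, and fluorescence was measured by flow cytometry.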

Raji [15] = assay: Induction of apoptosis in human Raji cells assessed as late apoptotic cells at 0.5 uM after 12 hrs by Annexin V-FITC/propidium iodide staining based flow cytometry relative to control; type: functional; procedure, shortened: as §2
Raji [16] = assay: Induction of apoptosis in human Raji cells assessed as late apoptotic cells at 1 uM after 12 hrs by Annexin V-FITC/propidium iodide staining based flow cytometry relative to control; type: functional; procedure, shortened: as §2
Raji [17] = assay: Induction of apoptosis in human Raji cells assessed as late apoptotic cells at 1 uM after 48 hrs by Annexin V-FITC/propidium iodide staining based flow cytometry (reference value: 0.1%); type: functional; procedure, shortened: as §2
Raji [18] = assay: Induction of apoptosis in human Raji cells assessed as downregulation of Cyclin D3 expression after 12 hrs by Western blot method; type: functional, cell-based
Procedure, shortened: (§3)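 After compound exposure (12 h for cell-cycle and apoptosis markers), RAJI cells were lysed in 1% NP-40 buffer. Protein at 50 μg per lane was run on 3–12% SDS-PAGE and transferred to nitrocellulose. Blots were probed with primary antibodies (GAPDH as loading reference) and detected with an HRP secondary and enhanced chemiluminescence.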

Raji [19] = assay: Induction of apoptosis in human Raji cells assessed as downregulation of CDK6 expression after 12 hrs by Western blot method; type: functional, cell-based; procedure, shortened: as §3
Raji [20] = assay: Induction of apoptosis in human Raji cells assessed as upregulation of cleaved PARP expression up to 4 uM after 12 hrs by Western blot method; type: functional, cell-based; procedure, shortened: as §3
Raji [21] = assay: Antitumor activity against human Raji cells xenografted in NOD/SCID nude mouse assessed as reduction in tumor volume at 15 mg/kg, ip administered once daily for 2 weeks relative to control; type: functional
Procedure, shortened: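 NOD/SCID mice were implanted subcutaneously in the underarm with RAJI cells (5 × 10^6 per 100 μL of RPMI 1640 with 10% serum). Tumours reached […] after 1 week, and mice were then randomised. […] Tumour volume was recorded daily and tumour weight at the end.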

Mus musculus = assay: Toxicity in NOD/SCID nude mouse xenografted with human Raji cells assessed as reduction in viscera weight at 15 to 30 mg/kg, ip administered once daily for 2 weeks measured every day during compound dosing; type: organism-based; conditions: in vivo, 336 h
Procedure, shortened: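 NOD/SCID mice implanted subcutaneously in the underarm with 5 × 10^6 RAJI cells in 100 μL RPMI 1640 with 10% serum; tumours grown about 1 week, then mice randomized. Body weight recorded daily; organ weights taken at end.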

CN(C)CCCNc1c2ccccc2nc2c1oc1ccc(OCC3CCN(C)CC3)cc12
ΔTm [1]: 26.6 °C | Activity [2]: Dose-dependent effect | Kd [3]: 1300 nM | Selectivity ratio [4]: 8 | Activity (Raji [5]): inactive | Activity (Homo sapiens [6]): < 20% | Activity (Homo sapiens [7]): inactive | Activity (Homo sapiens [8]): Tde | Drug uptake [9]: Not Active | Activity (Homo sapiens [10]): Active | Activity (Raji [11]): 60.2% | Activity (Raji [12]): 19.4% | Activity (Raji [13]): 16.6% | Activity (Raji [14]): 4.6% | Activity (Raji [15]): 0.2% | Activity (Raji [16]): 0.3% | Activity (Raji [17]): 37% | Activity (Raji [18]): Dose-dependent effect | Activity (Raji [19]): Dose-dependent effect | Activity (Raji [20]): Active | T/C (Raji [21]): 33.3% | Activity (Mus musculus): Non-Toxic
